From ChEMBL document CHEMBL2034980, “N⁴-Phenyl-substituted 2-acetylpyridine thiosemicarbazones: cytotoxicity against human tumor cells, structure-activity relationship studies and investigation on the mechanism of action” (Bioorg Med Chem, 2012)

How the values were obtained:
[1] = test system: T98G; test: Cytotoxicity against human T98G cells expressing mutant p53 after 48 hrs by MTT assay; assay type: functional, cell-based; settings: read-out: pIC50 (converted)
Procedure, shortened: (§1)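 MTT assay. Cells were grown in DMEM with 10% FBS and penicillin/streptomycin at 37 °C under 5% CO2, seeded at 1–2×10^3 cells/well and treated 12 h later with 1×10^-12 to 1×10^-5 M ([…] from DMSO stock, final DMSO <0.5%) for 48 h. MTT was added at 0.5 mg mL⁻¹, formazan dissolved in DMSO and read at 570 nm. IC50 is the concentration giving 50% cytotoxicity. Quadruplicates, ≥3 independent experiments.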

[2] = test system: MCF7; test: Cytotoxicity against human MCF7 cells after 48 hrs by MTT assay; assay type: functional, cell-based; settings: MCF7, 48 h, read-out: pIC50 (converted); procedure, shortened: as §1
[3] = Cytotoxicity against human U87 cells expressing wild-type p53 after 48 hrs by MTT assay; assay type: functional, cell-based, U-87MG ATCC; settings: U-87 MG, read-out: pIC50 (converted); procedure, shortened: as §1

| SMILES | IC50 [1] [nM] | IC50 [2] [nM] | IC50 [3] [nM] |
| --- | --- | --- | --- |
| C/C(=N\NC(=S)Nc1cccc([N+](=O)[O-])c1)c1ccccn1 | 140 | 38 | 69 |
| C/C(=N/NC(=S)Nc1ccccc1I)c1ccccn1 | 8.09 | 4.1 | 6.1 |
| C/C(=N\NC(=S)Nc1ccccc1)c1ccccn1 | 6.81 | 0.18 | 1.4 |
| C/C(=N/NC(=S)Nc1cccc(F)c1)c1ccccn1 | 12 | 8.99 | 18 |
| C/C(=N\NC(=S)Nc1ccc([N+](=O)[O-])cc1)c1ccccn1 | 140 | 52 | 160 |
| C/C(=N/NC(=S)Nc1ccc(Cl)cc1)c1ccccn1 | 5.9 | 8.49 | 1.7 |
| C/C(=N\NC(=S)Nc1cccc(F)c1)c1ccccn1 | 12 | 8.99 | 18 |
| C/C(=N\NC(=S)Nc1ccc(F)cc1)c1ccccn1 | 17 | 1.2 | 10 |
| C/C(=N/NC(=S)Nc1cccc([N+](=O)[O-])c1)c1ccccn1 | 140 | 38 | 69 |
| C/C(=N/NC(=S)Nc1ccccc1)c1ccccn1 | 6.81 | 0.18 | 1.4 |
| C/C(=N\NC(=S)Nc1ccccc1[N+](=O)[O-])c1ccccn1 | 6.61 | 5.7 | 4.3 |
| C/C(=N\NC(=S)Nc1ccc(I)cc1)c1ccccn1 | 64 | 6.61 | 59 |
| C/C(=N/NC(=S)Nc1ccccc1[N+](=O)[O-])c1ccccn1 | 6.61 | 5.7 | 4.3 |
| C/C(=N\NC(=S)Nc1ccc(Cl)cc1)c1ccccn1 | 5.9 | 8.49 | 1.7 |
| C/C(=N/NC(=S)Nc1ccc([N+](=O)[O-])cc1)c1ccccn1 | 140 | 52 | 160 |
